ChEMBL document CHEMBL1149681, “OSW-1 analogues: modification of the carbohydrate moiety” (Bioorg Med Chem Lett, 2007)

What was measured:
Assay type in all cases: functional, cell-based
[1] = tested on: DLD-1; assay: Antitumor activity against human DLD1 cells by methylene blue staining method
In short: (§1)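 Cells grown in RPMI1640 with 10% fetal bovine serum, seeded in 96-well plates and cultured overnight at 37 °C, 5% CO2 before serially diluted samples were added. After 3 days of culture, stained 30 min with 0.05% methylene blue in 10 mM Tris pH 8.5, washed with water, dye extracted with 3% HCl, OD660 read. Independent triplicates; IC50 from means. Cisplatin control included in each assay.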

[2] = tested on: A498; assay: Antitumor activity against human A498 cells by methylene blue staining method; in short: as §1
[3] = tested on: NCI-H460; assay: Antitumor activity against human NCI-H460 cells by methylene blue staining method; in short: as §1
[4] = tested on: PC-3; assay: Antitumor activity against human PC3 cells by methylene blue staining method; in short: as §1
[5] = tested on: T47D; assay: Antitumor activity against human T47D cells by methylene blue staining method; in short: as §1
[6] = tested on: UO-31; assay: Antitumor activity against human UO31 cells by methylene blue staining method; in short: as §1
[7] = tested on: HCT-116; assay: Antitumor activity against human HCT116 cells by methylene blue staining method; in short: as §1
[8] = tested on: MDA-MB-231; assay: Antitumor activity against human MDA-MB-231 cells by methylene blue staining method; in short: as §1

Compound | IC50 [1] | IC50 [2] | IC50 [3] | IC50 [4] | IC50 [5] | IC50 [6] | IC50 [7] | IC50 [8]
COc1cccc2c1C(=O)c1c(O)c3c(c(O)c1C2=O)C[C@@](O)(C(=O)CO)C[C@@H]3O[C@H]1C[C@H](N)[C@H](O)[C@H](C)O1 [DOXORUBICIN] | 100 nM | 35 nM | 3.7 nM | 200 nM | 27 nM | 100 nM | 37 nM | 100 nM
COc1ccc(C(=O)O[C@H]2[C@H](O[C@@H]3CCO[C@H](O[C@H]4C[C@H]5[C@@H]6CCc7cc(O)ccc7[C@H]6CC[C@]5(C)[C@@]4(O)[C@H](C)C(=O)CCC(C)C)[C@H]3OC(C)=O)OC[C@@H](O)[C@@H]2O)cc1 | – | – | 13700 nM | – | – | – | – | 10900 nM
CC(=O)O[C@@H]1[C@@H](O[C@H]2C[C@H]3[C@@H]4CCc5cc(O)ccc5[C@H]4CC[C@]3(C)[C@@]2(O)[C@H](C)C(=O)CCC(C)C)OC[C@@H](O)[C@H]1O[C@@H]1OC[C@@H](O)[C@H](O)[C@H]1O | – | – | 9980 nM | – | – | – | – | 6940 nM
COc1ccc(C(=O)O[C@@H]2CCO[C@H]2O[C@H]2[C@H](OC(C)=O)[C@@H](O[C@H]3C[C@H]4[C@@H]5CCc6cc(O)ccc6[C@H]5CC[C@]4(C)[C@@]3(O)[C@H](C)C(=O)CCC(C)C)OC[C@H]2O)cc1 | – | – | 5750 nM | – | – | – | – | 18200 nM

Next, values leading:

IC50 [1] | IC50 [2] | IC50 [3] | IC50 [4] | IC50 [5] | IC50 [6] | IC50 [7] | IC50 [8] | Compound
1720 nM | 300 nM | 2590 nM | 680 nM | 2810 nM | 56 nM | 2900 nM | 850 nM | COc1ccc(C(=O)O[C@H]2[C@H](O[C@H]3[C@H](OC(C)=O)[C@@H](O[C@H]4C[C@H]5[C@@H]6CCc7cc(O)ccc7[C@H]6CC[C@]5(C)[C@@]4(O)[C@H](C)C(=O)CCC(C)C)OC[C@H]3F)OC[C@@H](O)[C@@H]2O)cc1
1180 nM | 430 nM | 260 nM | 1400 nM | 710 nM | – | – | 680 nM | COc1ccc(C(=O)O[C@H]2[C@H](O[C@H]3[C@H](OC(C)=O)[C@@H](O[C@H]4C[C@H]5[C@@H]6CCc7cc(O)ccc7[C@H]6CC[C@]5(C)[C@@]4(O)[C@H](C)C(=O)CCC(C)C)OC[C@H]3O)OC[C@@H](O)[C@@H]2O)cc1
